Values belong to the compound of their own block, whether it stands above or below them. The source made the active and inactive calls. The rule behind the calls is not given here.
Assays:
[1] = tested on: UACC-257; experiment: Antiproliferative activity against human UACC-257 cells assessed as total growth inhibition measured after 48 hrs by SRB assay; conditions: UACC-257, 48 h
[2] = tested on: SK-MEL-2; experiment: Antiproliferative activity against human SK-MEL-2 cells assessed as total growth inhibition measured after 48 hrs by SRB assay; conditions: SK-MEL-2, 48 h
[3] = tested on: M14; experiment: Antiproliferative activity against human M14 cells assessed as cell growth inhibition measured after 48 hrs by SRB assay; conditions: M14, 48 h
[4] = target: RAF proto-oncogene serine/threonine-protein kinase (Homo sapiens, UniProt P04049); experiment: Inhibition of human wild type CRAF using myelin basic protein as substrate in presence of [gamma-33P]ATP incubated for 40 mins by scintillation counting method
RAF proto-oncogene serine/threonine-protein kinase, sequence (P04049 whole entry): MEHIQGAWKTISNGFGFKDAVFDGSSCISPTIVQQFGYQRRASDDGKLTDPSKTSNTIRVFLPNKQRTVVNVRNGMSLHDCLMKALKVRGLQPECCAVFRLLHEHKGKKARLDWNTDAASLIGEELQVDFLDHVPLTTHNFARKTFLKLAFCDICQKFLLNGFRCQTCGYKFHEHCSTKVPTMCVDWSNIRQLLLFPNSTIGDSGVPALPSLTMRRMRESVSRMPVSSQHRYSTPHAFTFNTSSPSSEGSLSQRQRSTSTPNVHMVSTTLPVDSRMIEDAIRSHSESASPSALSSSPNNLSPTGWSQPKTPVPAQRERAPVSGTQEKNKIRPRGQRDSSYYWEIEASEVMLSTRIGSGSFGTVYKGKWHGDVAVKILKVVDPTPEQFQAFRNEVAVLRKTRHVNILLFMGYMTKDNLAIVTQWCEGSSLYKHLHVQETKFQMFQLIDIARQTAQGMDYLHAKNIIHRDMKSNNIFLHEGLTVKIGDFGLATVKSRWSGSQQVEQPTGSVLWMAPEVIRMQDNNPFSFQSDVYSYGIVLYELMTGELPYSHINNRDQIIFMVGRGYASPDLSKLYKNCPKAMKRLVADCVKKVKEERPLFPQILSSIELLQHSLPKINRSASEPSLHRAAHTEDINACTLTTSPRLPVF

[5] = tested on: M14; experiment: Antiproliferative activity against human M14 cells assessed as total growth inhibition measured after 48 hrs by SRB assay; conditions: M14, 48 h
[6] = tested on: Panel colon (Carcinoma cell lines); experiment: Antiproliferative activity against human Panel colon (Carcinoma cell lines) assessed as cell growth inhibition measured after 48 hrs by SRB assay
[7] = tested on: Malme-3M; experiment: Antiproliferative activity against human Malme-3M cells assessed as cell growth inhibition measured after 48 hrs by SRB assay
[8] = tested on: SK-MEL-5; experiment: Antiproliferative activity against human SK-MEL-5 cells assessed as total growth inhibition measured after 48 hrs by SRB assay; conditions: SK-MEL-5, 48 h
[9] = tested on: MDA-MB-435; experiment: Antiproliferative activity against human MDA-MB-435 cells assessed as cell growth inhibition measured after 48 hrs by SRB assay; conditions: MDA-MB-435, 48 h
[10] = in vitro; conditions: human, BJ cells and Malme-3M cells
[11] = tested on: Malme-3M; experiment: Antiproliferative activity against human Malme-3M cells assessed as total growth inhibition measured after 48 hrs by SRB assay
[12] = tested on: Panel ovarian (Carcinoma cell lines); experiment: Antiproliferative activity against human Panel ovarian (Carcinoma cell lines) assessed as cell growth inhibition measured after 48 hrs by SRB assay
[13] = tested on: NSCLC; experiment: Antiproliferative activity against human NSCLC cell line assessed as cell growth inhibition measured after 48 hrs by SRB assay
[14] = target: Serine/threonine-protein kinase B-raf (Homo sapiens, UniProt P15056); experiment: Inhibition of human wild type BRAF using myelin basic protein as substrate in presence of [gamma-33P]ATP incubated for 40 mins by scintillation counting method
Serine/threonine-protein kinase B-raf (Homo sapiens, UniProt P15056), sequence (P15056 whole entry): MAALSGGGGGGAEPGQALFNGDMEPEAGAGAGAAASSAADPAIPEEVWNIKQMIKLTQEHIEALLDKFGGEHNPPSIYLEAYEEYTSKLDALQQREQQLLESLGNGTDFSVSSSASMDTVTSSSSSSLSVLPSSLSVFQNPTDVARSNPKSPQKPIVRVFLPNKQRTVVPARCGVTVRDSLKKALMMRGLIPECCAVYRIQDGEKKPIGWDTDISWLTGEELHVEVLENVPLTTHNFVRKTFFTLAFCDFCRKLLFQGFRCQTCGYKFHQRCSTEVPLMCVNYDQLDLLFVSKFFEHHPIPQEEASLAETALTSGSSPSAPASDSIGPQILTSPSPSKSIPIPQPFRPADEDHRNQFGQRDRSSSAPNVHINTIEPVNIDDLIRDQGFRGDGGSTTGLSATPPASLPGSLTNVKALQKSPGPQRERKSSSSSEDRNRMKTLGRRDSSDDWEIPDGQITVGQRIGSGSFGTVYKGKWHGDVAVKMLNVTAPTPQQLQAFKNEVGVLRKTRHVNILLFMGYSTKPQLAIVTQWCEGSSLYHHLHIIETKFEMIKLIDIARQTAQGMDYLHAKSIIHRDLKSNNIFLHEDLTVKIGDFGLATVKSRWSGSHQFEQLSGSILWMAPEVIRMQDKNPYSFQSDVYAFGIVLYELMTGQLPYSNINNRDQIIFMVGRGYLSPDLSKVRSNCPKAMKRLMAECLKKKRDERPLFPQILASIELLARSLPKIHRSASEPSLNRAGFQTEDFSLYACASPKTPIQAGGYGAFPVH
Outline: (§1)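 Radiometric kinase assay run at Reaction Biology. Kinase (5−10 mU) in 25 mM Tris pH 7.5, 0.02 mM EGTA, 10 mM magnesium acetate with 0.66 mg/mL myelin basic protein and [γ-33P]ATP at 1 μM ATP. Reaction started with Mg-ATP and run 40 min at room temperature, then stopped with 3% phosphoric acid. Spotted on P30 filtermat, washed, scintillation counted.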

[15] = tested on: MDA-MB-435; experiment: Antiproliferative activity against human MDA-MB-435 cells assessed as total growth inhibition measured after 48 hrs by SRB assay; conditions: MDA-MB-435, 48 h
[16] = tested on: UACC-62; experiment: Antiproliferative activity against human UACC-62 cells assessed as cell growth inhibition measured after 48 hrs by SRB assay; conditions: UACC-62, 48 h
[17] = Cytotoxicity against human L132 cells assessed as cell growth inhibition incubated for 48 hrs by MTT assay; format: toxicity, cell-based
[18] = tested on: Panel breast (Carcinoma cell lines); experiment: Antiproliferative activity against human Panel breast (Carcinoma cell lines) assessed as cell growth inhibition measured after 48 hrs by SRB assay
[19] = Cytotoxicity against human BJ cells assessed as cell growth inhibition incubated for 48 hrs by MTT assay; format: toxicity, cell-based
Outline: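 BJ1 normal skin fibroblasts were seeded at 10 × 10³ cells/well with compound in triplicate wells and grown in DMEM-F12 at 37 °C, 5% CO₂, across an eight-point dilution series. Growth inhibition was calculated as (1 − T/C) × 100, and IC50 was taken from the dose–response curve.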

[20] = tested on: Panel leukemia (Carcinoma cell lines); experiment: Antiproliferative activity against human Panel leukemia (Carcinoma cell lines) assessed as cell growth inhibition measured after 48 hrs by SRB assay
[21] = tested on: Panel melanoma (Carcinoma cell lines); experiment: Antiproliferative activity against human Panel melanoma (Carcinoma cell lines) assessed as cell growth inhibition measured after 48 hrs by SRB assay
[22] = tested on: Panel renal (Carcinoma cell lines); experiment: Antiproliferative activity against human Panel renal (Carcinoma cell lines) assessed as cell growth inhibition measured after 48 hrs by SRB assay
[23] = tested on: SK-MEL-28; experiment: Antiproliferative activity against human SK-MEL-28 cells assessed as total growth inhibition measured after 48 hrs by SRB assay; conditions: SK-MEL-28, 48 h
[24] = tested on: LOX IMVI; experiment: Antiproliferative activity against human LOX IMVI cells assessed as total growth inhibition measured after 48 hrs by SRB assay
[25] = tested on: LOX IMVI; experiment: Antiproliferative activity against human LOX IMVI cells assessed as cell growth inhibition measured after 48 hrs by SRB assay
[26] = tested on: Panel melanoma (Carcinoma cell lines); experiment: cells; conditions: Homo sapiens, 48 h, read-out: INH
[27] = tested on: SK-MEL-28; experiment: Antiproliferative activity against human SK-MEL-28 cells assessed as cell growth inhibition measured after 48 hrs by SRB assay; conditions: SK-MEL-28, 48 h
[28] = tested on: Panel prostate (Carcinoma cell lines); experiment: Antiproliferative activity against human Panel prostate (Carcinoma cell lines) assessed as cell growth inhibition measured after 48 hrs by SRB assay
[29] = tested on: UACC-257; experiment: Antiproliferative activity against human UACC-257 cells assessed as cell growth inhibition measured after 48 hrs by SRB assay; conditions: UACC-257, 48 h
[30] = tested on: Panel CNS (Carcinoma cell lines); experiment: Antiproliferative activity against human Panel CNS (Carcinoma cell lines) assessed as cell growth inhibition measured after 48 hrs by SRB assay
[31] = tested on: SK-MEL-2; experiment: Antiproliferative activity against human SK-MEL-2 cells assessed as cell growth inhibition measured after 48 hrs by SRB assay; conditions: SK-MEL-2, 48 h
[32] = tested on: UACC-62; experiment: Antiproliferative activity against human UACC-62 cells assessed as total growth inhibition measured after 48 hrs by SRB assay; conditions: UACC-62, 48 h
[33] = tested on: SK-MEL-5; experiment: Antiproliferative activity against human SK-MEL-5 cells assessed as cell growth inhibition measured after 48 hrs by SRB assay; conditions: SK-MEL-5, 48 h
[34] = target: Serine/threonine-protein kinase B-raf (Homo sapiens, UniProt P15056, V600E); experiment: Inhibition of human BRAF V600E mutant using myelin basic protein as substrate in presence of [gamma-33P]ATP incubated for 40 mins by scintillation counting method; outline: as §1
Serine/threonine-protein kinase B-raf (Homo sapiens, UniProt P15056, V600E), sequence (P15056 2-766 V600E limits assumed): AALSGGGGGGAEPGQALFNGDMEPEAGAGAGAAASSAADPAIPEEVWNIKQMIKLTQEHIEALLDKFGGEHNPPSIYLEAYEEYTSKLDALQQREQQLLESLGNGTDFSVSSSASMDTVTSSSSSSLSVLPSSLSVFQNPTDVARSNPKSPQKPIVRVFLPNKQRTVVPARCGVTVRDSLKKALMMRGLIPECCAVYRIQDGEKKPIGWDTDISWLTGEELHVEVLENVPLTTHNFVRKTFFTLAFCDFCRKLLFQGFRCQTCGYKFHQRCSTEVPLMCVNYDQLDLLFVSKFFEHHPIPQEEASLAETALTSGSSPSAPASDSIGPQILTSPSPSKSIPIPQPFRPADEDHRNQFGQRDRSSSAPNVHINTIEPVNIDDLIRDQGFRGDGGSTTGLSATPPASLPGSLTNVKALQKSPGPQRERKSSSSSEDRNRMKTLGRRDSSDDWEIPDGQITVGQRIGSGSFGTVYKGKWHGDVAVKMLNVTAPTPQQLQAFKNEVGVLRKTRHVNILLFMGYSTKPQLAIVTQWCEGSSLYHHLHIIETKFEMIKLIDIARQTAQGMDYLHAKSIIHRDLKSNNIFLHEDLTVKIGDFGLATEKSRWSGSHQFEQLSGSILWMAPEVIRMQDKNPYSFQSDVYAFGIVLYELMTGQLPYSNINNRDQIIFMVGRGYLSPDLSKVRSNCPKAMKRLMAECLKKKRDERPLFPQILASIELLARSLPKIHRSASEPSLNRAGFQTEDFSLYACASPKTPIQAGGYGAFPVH

[35] = tested on: A-375; experiment: Inhibition of Pan-Raf in human A-375 cells assessed as reduction in MEK phosphorylation at 5 uM measured after 24 hrs by immunoblot assay; format: cell-based
Outline: (§2)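 A375 cells were treated for 24 h, including at 5 μM alongside vemurafenib. Cells were lysed in RIPA buffer with phosphatase and protease inhibitors, separated by SDS-PAGE and blotted to PVDF. Blots were probed for phospho-MEK1/2, phospho-ERK1/2, total MEK and total ERK, with chemiluminescent detection.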

[36] = tested on: A-375; experiment: Inhibition of Pan-Raf in human A-375 cells assessed as reduction in ERK phosphorylation at 5 uM measured after 24 hrs by immunoblot assay; format: cell-based; outline: as §2
[37] = tested on: Panel colon (Carcinoma cell lines); experiment: cells; conditions: Homo sapiens, 48 h, read-out: INH
[38] = Stability in rat plasma assessed as parent compound remaining at 10 uM measured after 30 mins by LC-MS analysis; format: ADME, cell-free; conditions: read-out: Stability
Outline: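 About 10 μM compound shaken in human or rat plasma at 37 °C for 30 and 120 min. Acetonitrile added, samples centrifuged at 4 °C, and remaining parent in the supernatant quantified by LC−MS. Procaine and diltiazem run as references.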

- IC50 [4]: 0.00196 µM
- IC50 [6]: 8.08 µM
- IC50 [9]: 0.49 µM
- IC50 [12]: 12.1 µM
- IC50 [14]: 0.00633 µM
- IC50 [18]: 11.9 µM
- IC50 [20]: 11.9 µM
- IC50 [21]: 1.79 µM
- IC50 [22]: 5.98 µM
- IC50 [27]: 0.24 µM
- IC50 [28]: 11.6 µM
- IC50 [30]: 16.4 µM
- IC50 [31]: 2.26 µM
- IC50 [33]: 0.348 µM
- IC50 [34]: 0.00377 µM
Structure (SMILES): CN1CCCN(CCNc2nccc(-c3c(-c4cccc(O)c4)nc4sccn34)n2)S1(=O)=O
- TGI [1]: > 100 µM
- TGI [2]: 7.36 µM
- IC50 [3]: 0.174 µM
- TGI [5]: 12.9 µM
- IC50 [7]: 0.036 µM
- TGI [8]: 10.3 µM
- selectivity ratio [10]: 2100
- TGI [11]: 0.408 µM
- IC50 [13]: 13.6 µM
- TGI [15]: 51.6 µM
- IC50 [16]: 0.058 µM
- IC50 at 48 h [17]: 93.6 µM
- IC50 at 48 h [19]: 75.6 µM
- TGI [23]: 52 µM
- TGI [24]: 28.2 µM
- IC50 [25]: 4.36 µM
- inhibition at 10 µM [26]: 84.8%
- IC50 [29]: 8.21 µM
- TGI [32]: 3.14 µM

Structure (SMILES): CCCS(=O)(=O)Nc1ccc(F)c(C(=O)c2c[nH]c3ncc(-c4ccc(Cl)cc4)cc23)c1F
- inhibition [35]: Active
- inhibition [36]: Active

- IC50 [4]: 0.19 µM
- IC50 [14]: 0.921 µM
- IC50 [34]: 0.169 µM
Structure (SMILES): COc1cccc(-c2nc3sccn3c2-c2ccnc(NCCNS(=O)(=O)c3ccc4ccccc4c3)n2)c1
- inhibition at 10 µM [37]: 83.1%

Structure (SMILES): CCN(CC)CCOC(=O)c1ccc(N)cc1 [PROCAINE]
- remaining at 0.5 h, 10 µM [38]: 84.9%

Reference: ChEMBL document CHEMBL5046217, “Discovery of New Imidazo[2,1-b]thiazole Derivatives as Potent Pan-RAF Inhibitors with Promising In Vitro and In Vivo Anti-melanoma Activity” (J Med Chem, 2021)
